From PubChem BioAssay
Only some compounds are listed: those with a hit (about 3.7% of all), similar ones and a draw of the others.
KCNQ1 inh = blocks the human KCNQ1 potassium channel; P51787; CHO-K1 KCNQ1, FluxOR thallium flux fluorescence; stronger effect = higher value; B-score at 10 µM; 310,000 compounds, 1.3% hits; AID 2642;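 active = compounds whose thallium flux B-score, printed positive for inhibition, exceeds three library SD while starting fluorescence stays within three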;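 also: channel opened by potassium depolarization with thallium stimulus after 20 min compound exposure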
hERG protect = shields human hERG channel from block by proarrhythmic agents; Q12809; CHO-hERG, FluxOR thallium flux, dofetilide IC70 present; AID 1511; 310,000 compounds, 0.51% hits; activation (rescue from dofetilide block), less the hit threshold, % at 10 µM;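 active = activation above the mean of controls blocked by dofetilide plus 5 SD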;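 also: thallium influx through hERG after potassium depolarization seen as dye fluorescence rise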
Kir21 block = inhibitors of mouse Kir2.1 inward-rectifier potassium channel | P35561 | HEK293-Kir2.1, FluxOR thallium flux fluorescence; stronger effect = lower value | B-score at 10 µM | 310,000 compounds, 0.85% hits;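 active = fluorescence ratio B-score at or below minus 3 SD of library scores, with starting-brightness B-score within 2 SD, cut at about -4.2 in these data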;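 also: channel flux triggered by added potassium and thallium sulfate stimulus; B-score of peak minus minimum fluorescence over baseline after thallium stimulus; more negative B-score means stronger Kir2.1 block with less thallium influx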
KCNQ1 act = human KCNQ1 channel potentiation or activation; CHO-K1 KCNQ1, thallium flux FluxOR fluorescence; stronger effect = higher value; 310,000 compounds, 0.35% hits; B-score at 10 µM;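 active = fluorescence ratio B-score, a plate-corrected score, at least three library SD, with initial intensity B-score within 5 SD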
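Assay system: stable KCNQ1 CHO-K1 line; medium: assay buffer, equal DMSO in all wells; timing: 90 min dye loading and 20 min compound exposure, both at room temperature; technique: kinetic FluxOR thallium fluorescence, 10-s 1-Hz baseline, 110-s post-stimulus read; read-out basis: B score of baseline-normalized fluorescence ratio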
KCNK3 block = human KCNK3 channel inhibition, primary screen; O14649; CHO-KCNK3 thallium flux, FluxOR fluorescence; stronger effect = lower value; B-score at 10 µM; 340,000 compounds, 0.84% hits; AID 602410;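 active = B-score under library mean minus 4 SD, starting fluorescence ratio at most library mean plus 5 SD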;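 also: more negative B-score means stronger inhibition of thallium flux through KCNK3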
KCNK9 inh = inhibitors of human KCNK9 two-pore domain potassium channel; 310,000 compounds, 1.2% hits; HEK293 KCNK9, FluxOR thallium flux fluorescence; stronger effect = lower value; B-score at 10 µM;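 active = ratio B-score over 3 SD below the library mean, with starting fluorescence within 5 SD of its mean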;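 also: negative B-score means less thallium flux so channel inhibition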
A number is an active result; . = inactive; / = not tested or not shown.

SMILES	KCNQ1 inh	hERG protect	Kir21 block	KCNQ1 act	KCNK3 block	KCNK9 inh
COC(=O)C1=C(c2ccc(S(C)(=O)=O)cc2)C[C@@H]2CC[C@H]1N2C(=O)NC1CCCCC1	.	5.8	.	.	.	.
Cc1cc([N+](=O)[O-])c2ccccc2[n+]1[O-]	.	.	.	.	.	.
C=CCC1(Nc2ccccc2)CC(C)N(C)CC1C (stereo unspecified)	.	.	.	.	.	.
COc1ccc(CCNCc2ccc(Br)cc2)cc1OC	.	.	.	.	.	.
NP(=O)(OCCCc1ccccc1)Oc1ccc(Cl)cc1 (stereo unspecified)	.	.	.	.	.	.
CCCCOCCCn1c(N)c(C(=O)OC(C)COC)c2nc3ccccc3nc21 (stereo unspecified)	.	.	.	.	-11	.
CC/C(=C\C=C\[C@@H]1C=C[C@@H]2CCC[C@H]2[C@@H]1C(=O)c1ccc[nH]1)[C@@H]1O[C@@H]([C@@H](C)C(=O)O)CC[C@@H]1C	.	74	.	38	/	.
CCCCCn1c(=O)c(C(=O)NCc2ccncc2)c(O)c2ccccc21	8	.	.	.	.	-7.9
NNCc1ccccc1	/	/	/	/	.	/
CC(C)Oc1cccc(C(=O)C2CCCN(Cc3ccon3)C2)c1 (stereo unspecified)	.	.	.	.	.	.
O=c1[nH]c(N2CCN(Cc3ccc4c(c3)OCO4)CC2)nc2c1CCC2	/	/	/	/	.	/
O=c1[nH]c(=S)n(C2CC2)c(O)c1C=NCCN1CCOCC1	.	.	.	.	.	.
O=P(Nc1cccc(Cl)c1)(Oc1ccccc1)Oc1ccccc1	6	.	.	.	.	-7.6
CCOP(=O)(C#CC(C)(C)C)C(O)(c1ccccc1)C(F)(F)F (stereo unspecified)	.	.	-4.3	.	.	.
CC1CCN(C(=O)C(C)Cl)CC1 (stereo unspecified)	.	.	.	.	.	.
Cc1[nH]n(-c2ccccc2)c(=O)c1C(c1ccc([N+](=O)[O-])cc1)c1c(C)[nH]n(-c2ccccc2)c1=O	7	.	.	.	.	.
Cn1cccc1/C=C1\C(=O)NC(=O)N(Cc2ccco2)C1=O	.	.	.	.	.	.
CCCCn1c(=O)c(C(=O)NCCc2ccccc2)c(O)c2ccccc21	7	.	.	.	.	.
C[n+]1c(-c2ccccc2)c2cc(N)ccc2c2ccc(N)cc21	.	.	.	.	.	.
COc1ccc(NC(=O)[C@@H](NC(=O)N2C[C@H]3C[C@@H](C2)c2cccc(=O)n2C3)C(C)C)cc1	.	.	.	.	.	.
COc1cccc(-n2c(C)nc3ccccc3c2=O)c1	.	.	.	.	.	.
CN[C@H]1C[C@H]2O[C@@](C)([C@H]1OC)n1c3ccccc3c3c4c(c5c6ccccc6n2c5c31)C(=O)NC4	.	.	.	18	/	.
C/C(=N\N1CCCCCC1)c1c(O)n(-c2ccc(C)cc2)c(=O)[nH]c1=O	.	.	.	.	.	.
Cc1ccccc1CCNCc1ccc(Br)cc1	.	.	-9.6	.	.	.
COc1ccc(-c2nn(CCC#N)cc2C(=O)NCc2ccccc2)cc1[N+](=O)[O-]	.	.	.	.	.	.
SMILES	KCNQ1 inh	hERG protect	Kir21 block	KCNQ1 act	KCNK3 block	KCNK9 inh
COC(=O)C1C2c3ccccc3OC1(C)N=c1s/c(=C/c3cn(C)nc3C)c(=O)n12 (stereo unspecified)	.	.	.	.	.	.
CCOP(=S)(OCC)Oc1nc(Cl)c(Cl)cc1Cl	/	/	/	/	-9.1	/
CC(=O)C1C2c3ccccc3O[C@@]1(C)N=c1s/c(=C/c3ccoc3)c(=O)n12 (stereo partly specified)	7	.	.	.	.	.
CCCCc1ccc(NC2=NCCCS2)cc1	.	.	-4.9	.	.	.
C/C=C(\C)C(=O)OC1C(C)=C2C(C1OC(=O)CCCCC)C(C)(OC(C)=O)CC(OC(=O)CCC)C1(O)C2OC(=O)C1(C)O (stereo unspecified)	.	.	.	14	/	.
CN1CCN(c2cc(N3CCCC3)c([N+](=O)[O-])cc2F)CC1	.	.	.	9	.	.
c1cc2c(cc1CCNC1C3CC4CC(C3)CC1C4)OCO2 (stereo unspecified)	6	.	-4.5	.	.	.
O=C1NC(=O)N(Cc2cccs2)C(=O)/C1=C/c1ccc(N2CCOCC2)cc1	.	.	.	.	.	.
CCCCn1c(=O)c(C(=O)NC(C)c2ccccc2)c(O)c2ccccc21 (stereo unspecified)	6	.	.	.	.	.
